Tests used:
[1] = Inhibitory concentration against hepatitis C virus NS5B-mediated RNA synthesis in HBI10A cells; type: functional, cell-based; conditions: Homo sapiens
[2] = Effective concentration against hepatitis C virus RNA replication in a subgenomic bicistronic replicon in HBI10A cells; type: functional, cell-based; conditions: Homo sapiens
Summary of the method: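 Stable Huh-7-derived HBI10A hepatoma line carrying a subgenomic bicistronic HCV replicon. Compound incubated with cells for 24 h. Relative replicon RNA then quantified by in situ ribonuclease protection assay.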

[3] = Cytotoxic concentration of compound in human HBI10A cells infected with hepatitis C virus in MTS assay; type: functional
Summary of the method: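 MTS cytotoxicity run on samples parallel to the replicon assay, at the same time (24 h compound exposure). Cells plated at 2.0 × 10⁴/well and compound added next day at 2× in medium. Incubation at 37 °C, 5% CO₂. MTS reagent added for 1 h, then absorbance read at 490 nm.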

SMILES	IC50 [1]	EC50 [2]	CC50 [3]
CO[C@@H]1[C@H](O)[C@@H](CO)O[C@H]1n1ccc2c(O)nc(N)nc21	350 nM	> 50 µM	
Nc1nc(O)c2ccn([C@@H]3O[C@H](CO)C[C@H]3O)c2n1	80 nM	> 50 µM	
CO[C@@H]1[C@H](O)[C@@H](COP(=O)(OCCSC(=O)C(C)(C)C)OCCSC(=O)C(C)(C)C)O[C@H]1n1cnc2c(O)nc(N)nc21		> 50 µM	> 50 µM

Now those with a lower EC50 [2], led by results:

IC50 [1]	EC50 [2]	SMILES	CC50 [3]
	23 µM	CC(C)(C)C(=O)SCCOP(=O)(OCCSC(=O)C(C)(C)C)OC[C@@H]1C[C@@H](O)[C@H](n2cnc3c(O)nc(N)nc32)O1	> 50 µM
	7.2 µM	CC(C)(C)C(=O)SCCOP(=O)(OCCSC(=O)C(C)(C)C)OC[C@@H]1C[C@@H](O)[C@H](n2ccc3c(O)nc(N)nc32)O1	> 50 µM
	1.4 µM	CC(C)(C)C(=O)SCCOP(=O)(OCCSC(=O)C(C)(C)C)OC[C@@H]1C[C@@H](O)[C@H](n2ccc(N)nc2=O)O1	> 100 µM

Source: ChEMBL document CHEMBL1145189, “Synthesis and evaluation of S-acyl-2-thioethyl esters of modified nucleoside 5'-monophosphates as inhibitors of hepatitis C virus RNA replication” (J Med Chem, 2005)
